{
  "source": "ChEMBL document CHEMBL3259611",
  "about": "“Suppression of inflammatory responses by handelin, a guaianolide dimer from Chrysanthemum boreale, via downregulation of NF-κB signaling and pro-inflammatory cytokine production” (J Nat Prod, 2014)",
  "key": {"[1]": {"target": "Mitogen-activated protein kinase 1 and 3 (ERK2 and ERK1) (Mus musculus) (UniProt P63085+Q63844)", "sequence (P63085 whole entry, looked up)": "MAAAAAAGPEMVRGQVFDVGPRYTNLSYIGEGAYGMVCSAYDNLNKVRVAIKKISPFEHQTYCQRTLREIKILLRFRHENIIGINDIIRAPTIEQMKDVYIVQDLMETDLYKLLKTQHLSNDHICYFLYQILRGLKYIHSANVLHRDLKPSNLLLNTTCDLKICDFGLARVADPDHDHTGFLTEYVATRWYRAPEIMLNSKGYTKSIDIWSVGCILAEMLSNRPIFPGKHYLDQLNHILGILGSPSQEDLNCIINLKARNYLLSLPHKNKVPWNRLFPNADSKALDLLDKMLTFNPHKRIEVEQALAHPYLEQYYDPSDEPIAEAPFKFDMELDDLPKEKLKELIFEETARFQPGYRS", "sequence (Q63844 whole entry, looked up)": "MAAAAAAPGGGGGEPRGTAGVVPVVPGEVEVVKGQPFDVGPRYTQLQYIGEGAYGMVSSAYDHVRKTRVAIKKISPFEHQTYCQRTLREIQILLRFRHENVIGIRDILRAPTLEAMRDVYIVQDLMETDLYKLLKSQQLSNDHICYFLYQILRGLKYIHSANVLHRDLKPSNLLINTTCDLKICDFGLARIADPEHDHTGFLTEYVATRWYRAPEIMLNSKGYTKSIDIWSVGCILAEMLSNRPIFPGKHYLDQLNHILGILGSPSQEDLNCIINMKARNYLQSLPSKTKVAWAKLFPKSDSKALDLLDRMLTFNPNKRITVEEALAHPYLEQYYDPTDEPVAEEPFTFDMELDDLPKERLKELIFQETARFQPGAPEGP", "experiment": "Inhibition LPS-induced ERK1/2 phosphorylation at Thr202/Tyr204 in mouse RAW264.7 cells at 10 uM administered 30 mins prior to LPS challenge measured after 30 mins by Western blotting analysis", "type": "cell-based", "method_in_brief": "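RAW 264.7 cells pretreated with compound for 30 min, then stimulated with LPS for 30 min. Protein extracts were Western blotted for phosphorylated ERK and JNK (SDS-PAGE, PVDF, ECL detection).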"}, "[2]": {"target": "T1, Nuclear factor NF-kappa-B p105 subunit (Mus musculus) (UniProt P25799)", "T1 sequence (whole entry)": "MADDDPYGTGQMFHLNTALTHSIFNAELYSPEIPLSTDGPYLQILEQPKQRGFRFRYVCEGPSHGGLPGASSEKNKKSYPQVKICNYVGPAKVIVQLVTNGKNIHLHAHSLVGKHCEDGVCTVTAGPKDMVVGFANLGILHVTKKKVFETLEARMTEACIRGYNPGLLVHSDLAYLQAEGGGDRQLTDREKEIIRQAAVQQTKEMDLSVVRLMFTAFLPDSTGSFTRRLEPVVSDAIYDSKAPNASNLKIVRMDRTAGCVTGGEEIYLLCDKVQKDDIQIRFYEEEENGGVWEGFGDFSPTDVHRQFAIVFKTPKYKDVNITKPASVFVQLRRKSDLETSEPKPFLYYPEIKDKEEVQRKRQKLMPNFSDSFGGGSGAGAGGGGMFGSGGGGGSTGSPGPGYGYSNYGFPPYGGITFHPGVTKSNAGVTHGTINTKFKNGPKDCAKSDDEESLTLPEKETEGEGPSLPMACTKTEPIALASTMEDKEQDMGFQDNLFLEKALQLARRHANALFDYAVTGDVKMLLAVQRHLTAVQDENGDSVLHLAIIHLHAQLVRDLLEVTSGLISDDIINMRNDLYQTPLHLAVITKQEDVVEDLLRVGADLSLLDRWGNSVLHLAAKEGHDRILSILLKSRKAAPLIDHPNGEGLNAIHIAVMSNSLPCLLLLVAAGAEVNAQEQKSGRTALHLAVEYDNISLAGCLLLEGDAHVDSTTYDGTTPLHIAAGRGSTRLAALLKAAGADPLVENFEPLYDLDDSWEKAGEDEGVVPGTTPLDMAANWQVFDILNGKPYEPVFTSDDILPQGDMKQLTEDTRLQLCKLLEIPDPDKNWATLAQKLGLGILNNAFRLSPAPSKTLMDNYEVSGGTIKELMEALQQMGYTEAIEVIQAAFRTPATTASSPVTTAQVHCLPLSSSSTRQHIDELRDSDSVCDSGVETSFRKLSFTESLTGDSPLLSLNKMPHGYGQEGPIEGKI", "experiment": "Inhibition of LPS-induced NF-kappaB p50 binding to DNA in mouse RAW264.7 cells at 10 to 40 uM after 1.5 hrs by spectrophotometry", "type": "cell-based"}, "RAW264.7 [3]": {"test_system": "RAW264.7", "experiment": "Antiinflammatory activity in mouse RAW264.7 cells assessed as inhibition of LPS-induced iNOS protein expression at 40 uM after 16 hrs by Western blotting analysis relative to control", "type": "functional", "method_in_brief": "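RAW 264.7 cells given LPS (1 μg/mL) with or without compound for 16 h. Cell lysates were Western blotted for iNOS and COX-2 (6−15% SDS-PAGE, PVDF, ECL detection). Performed in triplicate.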"}, "RAW264.7 [4]": {"test_system": "RAW264.7", "experiment": "Antiinflammatory activity in mouse RAW264.7 cells assessed as inhibition of LPS-induced nitric oxide production at 20 uM administered 30 mins prior to LPS challenge measured after 20 hrs by Griess assay relative to control", "type": "functional", "method_in_brief": "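RAW 264.7 cells at 3 × 10^5 cells/mL in phenol red-free 10% FBS DMEM, pretreated for 30 min, then given 1 μg/mL LPS for 20 h. Nitrite in the medium was read by Griess reaction at 540 nm against a sodium nitrite standard curve. % inhibition was calculated versus vehicle control, and IC50 by nonlinear regression. Mean ± SD of triplicates.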"}, "RAW264.7 [5]": {"test_system": "RAW264.7", "experiment": "Inhibition of LPS-induced NFkappaB transcriptional activity in mouse RAW264.7 cells assessed as reduction of phosphorylated IkappaB-alpha level at 40 uM after 30 mins by Western blotting analysis relative to control", "type": "cell-based", "method_in_brief": "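Macrophages were exposed to compound for 30 min before LPS stimulation, with proteins extracted 30 min later. Nuclear extracts were prepared in Tris/KCl/NP-40 lysis buffer, then 420 mM NaCl buffer, and the cytosolic fraction was kept for IκB-α. Western blot on PVDF with ECL detection. Tests in triplicate; representative of three separate experiments.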"}, "Mus musculus": {"test_system": "Mus musculus", "experiment": "Antiinflammatory activity in ICR mouse ear edema model assessed as inhibition of TPA-induced ear edema at 20 mg/kg, po administered 30 mins prior to TPA challenge measured after 4 hrs relative to vehicle-treated control", "type": "functional", "method_in_brief": "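ICR mice (male, 18−20 g, 5 weeks old) dosed orally 30 min before TPA (1.0 μg in 20 μL acetone) was applied to inner and outer surfaces of the right ear. Killed by cervical dislocation after 4 h. Edema taken as the weight of a 5 mm punch biopsy of the right ear over the left. Ear homogenates were Western blotted for iNOS, COX-2 and IL-1β.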"}, "[6]": {"target": "T1, Nuclear factor NF-kappa-B p105 subunit (Mus musculus)", "experiment": "Inhibition of LPS-induced NF-kappaB p50 binding to DNA in mouse RAW264.7 cells at 10 to 40 uM after 1.5 hrs by spectrophotometry in presence of mutant oligonucleotide", "type": "cell-based"}, "RAW264.7 [7]": {"test_system": "RAW264.7", "experiment": "Antiinflammatory activity in mouse RAW264.7 cells assessed as inhibition LPS-induced TNF-alpha mRNA expression at 40 uM after 4 hrs by RT-PCR analysis relative to control", "type": "functional", "method_in_brief": "(§1)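 RAW 264.7 cells stimulated with LPS (1 μg/mL) with or without compound for 4 h. Total RNA was isolated and cytokine mRNA was analysed by RT-PCR: 94 °C 4 min, then 25−30 cycles of 94/55/72 °C for 30 s each, then 72 °C 5 min. Products were run on 2% agarose and stained with SYBR-Safe. Triplicate, representative of three experiments.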"}, "RAW264.7 [8]": {"test_system": "RAW264.7", "experiment": "Antiinflammatory activity in mouse RAW264.7 cells assessed as inhibition LPS-induced TNF-alpha mRNA expression at 20 uM after 4 hrs by RT-PCR analysis relative to control", "type": "functional", "method_in_brief": "as §1"}, "RAW264.7 [9]": {"test_system": "RAW264.7", "experiment": "Antiinflammatory activity in mouse RAW264.7 cells assessed as inhibition of LPS-induced COX2 mRNA expression at 40 uM after 5 hrs by RT-PCR analysis relative to control", "type": "functional", "method_in_brief": "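RAW 264.7 cells exposed to 1 μg/mL LPS with or without compound for 5 h. Total RNA was analysed by RT-PCR: 25−30 cycles with annealing at 55 °C. Products were separated on 2% agarose gel with SYBR-Safe staining. Experiments in triplicate.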"}, "RAW264.7 [10]": {"test_system": "RAW264.7", "experiment": "Antiinflammatory activity in mouse RAW264.7 cells assessed as inhibition LPS-induced IL-1beta protein expression after 4 hrs by Western blotting analysis", "type": "functional, cell-based", "method_in_brief": "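RAW 264.7 cells stimulated with LPS (1 μg/mL) with or without compound for 4 h. Lysates were resolved by 6−15% SDS-PAGE and blotted to PVDF. Blocked in 5% milk/PBST, primary antibody overnight at 4 °C, secondary antibody 2 h, detected by ECL. Triplicate, representative of three experiments.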"}},
  "note": "The source made the active and inactive calls. The rule behind the calls is not given here.",
  "data": [
    {"smiles": "C=C1C(=O)O[C@@H]2[C@@H]3[C@@]4(C=C[C@@]3(C)[C@]3(C4)C(=O)O[C@@H]4[C@H]5C(C)=CC[C@H]5[C@](C)(O)C[C@H](OC(C)=O)[C@H]43)[C@](C)(O)CC[C@@H]12", "values": [
      {"measurement": "fold change (FC)", "setting": "[1]", "value": 0.76},
      {"measurement": "inhibition", "setting": "[1]", "value": "Active"},
      {"measurement": "inhibition", "setting": "[2]", "value": "Active"},
      {"measurement": "fold change (FC)", "setting": "RAW264.7 [3]", "value": 0.13},
      {"measurement": "inhibition (INH)", "setting": "RAW264.7 [4]", "value": ">84", "unit": "%"},
      {"measurement": "fold change (FC)", "setting": "RAW264.7 [5]", "value": 0.44},
      {"measurement": "inhibition in vivo at 20 mg/kg", "setting": "Mus musculus", "value": 56, "unit": "%"},
      {"measurement": "inhibition", "setting": "[6]", "value": "Active"},
      {"measurement": "fold change (FC)", "setting": "RAW264.7 [7]", "value": 0.1},
      {"measurement": "fold change (FC)", "setting": "RAW264.7 [8]", "value": 0.66},
      {"measurement": "fold change (FC)", "setting": "RAW264.7 [9]", "value": 0.22},
      {"measurement": "inhibition", "setting": "RAW264.7 [10]", "value": "Dose-dependent effect"}
    ]}
  ]
}
